NRP1-CendR mod – NRP-1/CendR interaction modulation; hit rate 0.85% among 360,000; inhibition, % at 25 µM; FAM-RPARPAR peptide binding to NRP-1, fluorescence polarization; O14786;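 active means inhibition or corrected inhibition above about 18%, plus a signal ratio from 0.5 to 1.5, limit read from the data, passing the limit was not always enough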
Target sequence (O14786 whole entry, looked up): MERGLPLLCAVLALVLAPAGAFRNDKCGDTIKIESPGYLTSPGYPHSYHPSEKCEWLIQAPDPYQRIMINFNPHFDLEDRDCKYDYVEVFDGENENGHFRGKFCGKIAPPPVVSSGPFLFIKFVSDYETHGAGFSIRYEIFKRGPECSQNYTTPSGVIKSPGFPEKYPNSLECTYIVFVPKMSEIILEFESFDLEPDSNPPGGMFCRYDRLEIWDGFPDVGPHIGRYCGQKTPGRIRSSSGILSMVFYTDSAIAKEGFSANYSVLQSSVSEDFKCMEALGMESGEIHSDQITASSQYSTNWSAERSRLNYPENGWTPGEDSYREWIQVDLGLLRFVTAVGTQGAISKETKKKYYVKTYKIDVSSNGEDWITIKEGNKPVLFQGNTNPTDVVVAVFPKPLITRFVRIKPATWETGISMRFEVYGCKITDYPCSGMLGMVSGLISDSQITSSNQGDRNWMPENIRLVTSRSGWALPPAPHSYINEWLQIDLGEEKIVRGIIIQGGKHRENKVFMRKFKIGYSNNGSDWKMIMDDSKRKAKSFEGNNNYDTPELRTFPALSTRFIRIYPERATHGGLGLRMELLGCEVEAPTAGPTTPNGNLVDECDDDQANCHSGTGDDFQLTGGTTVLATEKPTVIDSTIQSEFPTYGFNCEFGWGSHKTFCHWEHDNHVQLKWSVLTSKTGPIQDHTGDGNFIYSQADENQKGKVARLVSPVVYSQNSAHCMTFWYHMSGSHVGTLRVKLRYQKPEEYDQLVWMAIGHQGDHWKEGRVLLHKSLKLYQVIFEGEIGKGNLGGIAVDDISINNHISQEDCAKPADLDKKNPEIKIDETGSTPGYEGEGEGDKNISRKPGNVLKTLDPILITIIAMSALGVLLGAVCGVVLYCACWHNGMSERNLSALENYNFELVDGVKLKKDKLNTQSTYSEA
ASAP1 GAP inh – ASAP1 ArfGAP inhibition; Q9ULH1; inhibition, % at 16.5 µM; ASAP1-stimulated ARF1 GTP hydrolysis, GDP FP detection; hit rate 0.19% among 360,000; in the data active means inhibition above about 25%
V-ATPase pH – regulators of yeast V-ATPase proton transport; hit rate 0.37% among 350,000; response, % at 10 µM; S. cerevisiae, pHLuorin cytosolic pH fluorescence; in the data active means response mostly above about 7.3%, no sharp cut-off; inactive means mostly below about 5.4%; further: actives read high
ARFGAP1 inh – rat ARFGAP1 inhibition | inhibition, % at 16.5 µM | hit rate 0.26% among 360,000 | Arfgap1-stimulated ARF1 GTP hydrolysis, GDP FP detection;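 active means inhibition above a per-plate limit, mean inhibition of low control wells plus 3 SD, cut at about 25% in these data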
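Repeats: one replicate per compound; assay system: rat Arfgap1 catalytic domain, aa 1-136; times: enzyme reaction 120 min at 25 °C after 20 min preincubation; detection: FP of antibody-bound GDP Alexa 633 tracer, ex 620/em 688 nm; benchmarks: high control wells lacking Arfgap1, low control full reaction with DMSO; reagent: human ARF1(Δ1-17)-GTP substrate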
Granule exo inh – blocks lytic granule exocytosis; TALL-104 LAMP-1 surface exposure, flow cytometry; cells stimulated with thapsigargin and PMA; inhibition, % at 10 µM; hit rate 0.66% among 360,000;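 active means inhibition above about 55%, limit read from the data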
ASAP1 inh confirm – confirmation of human ASAP1 inhibitors; hit rate 37% among 620; inhibition, % at 16.5 µM; shares compounds with ASAP1 GAP inh; ASAP1-stimulated Arf1 GTPase, GDP fluorescence polarization;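 active means mean inhibition over triplicates exceeds the hit threshold derived for the earlier primary screening run, cut at about 25% in these data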
ARFGAP1 confirm – rat ARFGAP1 inhibition, confirmed. shares compounds with ARFGAP1 inh. ARFGAP1-stimulated ARF1 GTP hydrolysis, GDP tracer FP. inhibition, % at 16.5 µM. hit rate 30% among 890;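 active means average inhibition over triplicates above the hit cutoff set in the earlier primary screen, cut at about 25% in these data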
Of the large screens only hits and unclear results are named; the others gave an inactive call (follow-up assays come after a bar, where shown); ! = not confirmed by another sample. Rows were chosen to be rich in hits. Some 2.2% of all compounds tested hit in one or more screens of this group.

CCCOc1c(Br)cc(C(=O)OCC(=O)NC(=O)c2cccn2C)cc1OC	none
Cc1cc(N2CCN(C)CC2)nc2ccc(NC(=O)CCC3CCCC3)cc12	ASAP1 GAP inh 27.8 | ASAP1 inh confirm 39.4
NC(=O)Cn1cc(/C=N\NS(=O)(=O)c2ccc(Cl)cc2)c2ccccc21	none
COc1ccccc1C1NC(=O)NC(C)=C1C(=O)Nc1cccc(C)c1C (centres undefined)	none
O=C(NCCN1C(=O)S/C(=C\c2ccc(Cl)c([N+](=O)[O-])c2)C1=O)C1=COCCO1	none
O=S(=O)(c1ccc(F)cc1)N1CCCc2nc(-c3ccc(Br)cc3)ccc21	none (no result: NRP1-CendR mod, V-ATPase pH, Granule exo inh)
O=C(CCNC(=O)c1ccc(Cl)cc1)Nc1ccccc1N1CCCC1	none
O=C1[C@@H]2CSCN2C(=O)CN1Cc1c(F)cccc1Cl	ASAP1 GAP inh 26.5 | ASAP1 inh confirm inactive
Cc1ccc(C(=O)O/N=C/c2c(C)nn(C)c2Cl)cc1	ASAP1 GAP inh 26.6 | ASAP1 inh confirm inactive
CC(C)[C@H](NC(=O)c1ccccc1F)C(=O)NC1CCCCC1	none
COc1ccc(C(=O)N2CCN(C)C(=O)[C@@H]2C)cc1OC1CCN(C(C)C)CC1	none
CCN(CC)C(=O)C1=C(C)N(Cc2ccccc2)C(=O)C(CC(=O)NCc2cccs2)C1 (centres undefined)	none
COc1ccc(C(=O)NC(=S)Nc2ccc3oc(=O)ccc3c2)cc1	ASAP1 GAP inh 59.0 | ASAP1 inh confirm 78.5
O=C(COc1ccccc1[N+](=O)[O-])Nc1ccc(NC(=O)c2cc3ccccc3o2)cc1	none
N#CC1=C(S)N=C(N)C(c2nc(-c3ccccc3)cs2)C12CCCCC2 (centres undefined)	none (no result: V-ATPase pH)
CC(Nc1cccc2ccccc12)C(=O)N/N=C/c1ccc([N+](=O)[O-])cc1 (centres undefined)	ASAP1 GAP inh 26.2 | ASAP1 inh confirm inactive
NC(=O)COC(=O)CC(NC(N)=O)c1ccc(Cl)cc1 (centres undefined)	ASAP1 GAP inh 26.3 | ASAP1 inh confirm inactive
Cc1cccc(NC(=O)Cn2cnc3c(oc4ccccc43)c2=O)c1C	ASAP1 GAP inh 32.6, ARFGAP1 inh 29.1 | ASAP1 inh confirm 48.9 | ARFGAP1 confirm 59.2
COc1cc(N)c2ncccc2c1OC	none
C/C(=N/NS(=O)(=O)c1ccc(C)cc1)c1ccc(NC(=O)C(F)(F)F)cc1	ASAP1 GAP inh 25.2 | ASAP1 inh confirm inactive
CCc1ccc(C(O)(CNCc2ccccc2)c2ccccc2)cc1 (centres undefined)	none
O=C(Nc1ccc2nsnc2c1)N1CCCCCC1	none
Cn1c(=O)c2cc(S(=O)(=O)NC(Cc3ccccc3)C(=O)NCc3ccco3)ccc2n(C)c1=O (centres undefined)	none
CCCCc1c(-c2cccc(F)c2)ncn1CCc1ccccc1OC	none (no result: V-ATPase pH)
O=C(CSc1nn(-c2ccccc2)c(=S)s1)Nc1ncccn1	ASAP1 GAP inh 25.9 | ASAP1 inh confirm 43.9
Cc1ccc(S(=O)(=O)NC(CC(C)C)C(=O)N2CCCC2)cc1 (centres undefined)	none
CCC(C)(C)NC(=O)C(c1ccc(OC)cc1)N(C(=O)CCC(=O)Nc1cc(C)on1)c1ccccc1OC (centres undefined)	ASAP1 GAP inh 27.1 | ASAP1 inh confirm inactive
CC(C)CC(=O)NC(=S)Nc1ccc(NC(=O)c2cccs2)cc1	ASAP1 GAP inh 25.4 | ASAP1 inh confirm inactive
COc1ccc(N(CC(=O)NC(C)c2ccccc2)S(=O)(=O)c2c(C)noc2C)cc1 (centres undefined)	none
Cc1ccccc1Oc1ccc2c(c1)[C@@H]1C[C@H](N(C)C(=O)NC3CCCCC3)[C@H]([C@H](C)O)C(=O)N1CC2	none
NS(=O)(=O)c1cc(C(=O)OCC(=O)c2ccc3c(c2)OCCO3)ccc1Cl	none
CC(=O)c1ccc(NC(=O)CN2CCN(S(=O)(=O)c3ccc4c(c3)OCCO4)CC2)cc1	none (no result: V-ATPase pH)
COc1ccc(C(C)(O)c2nc(/C=C/c3ccccc3)cs2)cc1 (centres undefined)	none (no result: V-ATPase pH)
CCCNC(=O)c1nn2c(C(F)(F)F)cc(-c3ccccc3)nc2c1Cl	none
COCCN1C(=O)COc2ccccc2C1C(=O)NCc1ccccc1 (centres undefined)	none (no result: V-ATPase pH)
O=C(Nc1ccc(Nc2ccncc2)cc1)c1ccc(Nc2ccnc3ccc([N+](=O)[O-])cc23)cc1	ASAP1 GAP inh 46.2, ARFGAP1 inh 76.8 | ASAP1 inh confirm 74.7
CN1OC[C@@H]2CN(S(=O)(=O)c3ccccc3)[C@H](c3ccc(-n4ccnc4)cc3)C[C@@H]21	none (no result: V-ATPase pH)
Cc1cc(NC(=O)C2CCN(C(=O)c3ccco3)CC2)ccc1Br	ASAP1 GAP inh 29.7 | ASAP1 inh confirm inactive
Cc1nn(Cc2ccccc2)c(C)c1NC(=O)CSc1nc(-c2ccccc2)nc2c1cnn2-c1ccccc1	none
CCOC(=O)c1sc(Nc2nc3c(OC)cccc3s2)nc1C	ASAP1 GAP inh 25.4 | ASAP1 inh confirm inactive
COC(=O)[C@]12C[C@H](CC(=O)NCCC(C)C)C(=O)N(Cc3ccccc3)C1=C[C@H](C(C)C)O[C@@H]2C1CC1	none (no result: NRP1-CendR mod, V-ATPase pH, Granule exo inh)
Cc1cc(C)c(CN2CCN(CCCn3ccc(NC(=O)OCc4ccccc4)nc3=O)CC2)c(C)c1	none
Cc1cc(C(=O)N2CCC2(C)C(=O)NS(=O)(=O)c2ccc(Cl)cc2)nn1C (centres undefined)	none (no result: V-ATPase pH)
CCN(CC(=O)NC1CCS(=O)(=O)C1)S(=O)(=O)c1ccc(Cl)c(C(F)(F)F)c1 (centres undefined)	none
Cc1c(C(=O)NCc2ccc(Cl)c(Cl)c2)sc(=O)n1Cc1cccc(F)c1	ASAP1 GAP inh 25.3 (no result: V-ATPase pH) | ASAP1 inh confirm inactive
Cc1ccc(-c2[nH]nc(N)c2N=Nc2ccccc2C)cc1	ASAP1 GAP inh 27.0 | ASAP1 inh confirm inactive
CCN1CCN(Cc2ccc(NC(=O)c3cc(NC(=O)c4cc5cccc(OC)c5o4)cc(OC)c3)cc2C(F)(F)F)CC1	ASAP1 GAP inh 29.3! | ASAP1 inh confirm 49.4
COc1ccccc1NS(=O)(=O)c1cc(NC(=O)/C=C/c2cccs2)ccc1N1CCOCC1	ASAP1 GAP inh 31.6 | ASAP1 inh confirm inactive
C[C@H]1C(=O)N(C)CCN1C(=O)c1cccc(OC2CCN(CC(C)(C)C)CC2)c1	none
COc1ccc(C(CNC(=O)c2cccc(S(=O)(=O)NCc3ccccc3)c2)N(C)C)cc1 (centres undefined)	none
O=C(COC(=O)C1CC2CCCC(C1)C2=O)NC1CCCCC1 (centres undefined)	ASAP1 GAP inh 25.8 | ASAP1 inh confirm inactive
S=C(Nc1ccc2nsnc2c1)N1CCCC1	ASAP1 GAP inh 35.3 | ASAP1 inh confirm inactive
CC1CCN(C(=O)COC(=O)COc2ccccc2C#N)CC1	none
Cc1nc(SCC(=O)Nc2c(C)nn(C)c2C)c2cnn(-c3ccccc3)c2n1	ASAP1 GAP inh 25.1 | ASAP1 inh confirm inactive
COc1ccc(-n2c3nc4ccccc4nc3c3c(=N)oc(C)nc32)cc1	ASAP1 GAP inh 29.6 | ASAP1 inh confirm inactive
